ASAP1 GAP inh – blocks human ASAP1-stimulated Arf1 GTP hydrolysis. Q9ULH1. GDP FP detection. inhibition, % at 16.5 µM. 360,000 compounds, 0.19% hits; in the data active = inhibition above about 25%;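 also: 0% = vehicle with enzyme and substrate and 100% = no enzyme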
Target sequence (Q9ULH1 325-724 limits assumed): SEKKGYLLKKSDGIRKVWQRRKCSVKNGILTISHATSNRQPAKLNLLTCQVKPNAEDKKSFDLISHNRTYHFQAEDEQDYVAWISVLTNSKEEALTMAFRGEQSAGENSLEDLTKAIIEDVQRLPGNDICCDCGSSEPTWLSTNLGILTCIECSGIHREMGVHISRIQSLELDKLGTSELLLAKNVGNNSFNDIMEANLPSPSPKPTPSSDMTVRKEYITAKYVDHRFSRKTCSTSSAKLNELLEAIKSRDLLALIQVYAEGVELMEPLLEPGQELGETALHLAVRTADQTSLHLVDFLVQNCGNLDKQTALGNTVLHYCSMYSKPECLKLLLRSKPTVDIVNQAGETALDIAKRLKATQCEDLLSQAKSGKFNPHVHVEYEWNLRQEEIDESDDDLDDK
PAFAH2 inh – PAFAH2 (human) inhibition. Q99487. recombinant PAFAH2, FP-rhodamine activity probe, fluorescence polarization. inhibition, % at 3.39 µM. 340,000 compounds, 0.99% hits. AID 492956;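 active = inhibition above the mean over all tested compounds plus 3 SD, cut at about 30% in these data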;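 also: inhibitors block probe labeling of enzyme so polarization drops; 0% = enzyme with DMSO and 100% = wells lacking PAFAH2 protein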
pPAFAH FP inh – inhibitors of human plasma PAF acetylhydrolase (pPAFAH); Q13093; recombinant pPAFAH, FP-rhodamine probe fluorescence polarization; inhibition, % at 3.39 µM; 330,000 compounds, 1.5% hits;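 active = inhibition above the mean inhibition across the screen plus 3 SD, cut at about 25% in these data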;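 also: inhibitors block binding of the rhodamine activity-based probe so polarization drops; 0% = enzyme with DMSO and 100% = wells lacking pPAFAH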
PAFAH1B2 FP inh – inhibitors of human PAFAH1B2 | P68402 | recombinant PAFAH1B2, FP-rhodamine activity probe, fluorescence polarization | inhibition, % at 3.39 µM | 340,000 compounds, 1.2% hits;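 active = inhibition above the mean of all tested compounds plus 3 SD, cut at about 24% in these data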;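 also: 0% = enzyme with DMSO and 100% = wells lacking PAFAH1B2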
ARFGAP1 inh – inhibits rat ARF GTPase activating protein 1 | Arfgap1-stimulated ARF1 GTP hydrolysis, GDP FP detection | Q62848 | inhibition, % at 16.5 µM | 360,000 compounds, 0.26% hits;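 active = inhibition above a per-plate limit, mean inhibition of low control wells plus 3 SD, cut at about 25% in these data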;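 also: 0% = DMSO wells with enzyme and 100% = wells lacking Arfgap1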
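Assay system: purified rat His6-Arfgap1 residues 1-136 (GAP domain); Reagent: human Δ17 ARF1 bound to GTP; Dosing: 16.5 µM single point, 1.26% DMSO; Times: GTP hydrolysis reaction 2 h at 25 °C; Signal: FP, GDP Alexa 633 tracer displaced from anti-GDP antibody, 620/688 nm; Measure: % inhibition from polarization.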
PAFAH1B3 inh – blocks human PAF acetylhydrolase 1B catalytic subunit 3 | 340,000 compounds, 0.28% hits | recombinant PAFAH1B3, FP-rhodamine probe, fluorescence polarization | Q15102 | inhibition, % at 3.39 µM;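 active = inhibition above the screen-wide average of all tested compounds plus 3 SD, cut at about 25% in these data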;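 also: 0% = enzyme with DMSO only and 100% = wells lacking PAFAH1B3 protein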
* = called active by the depositor; . = no result given. Hits are enriched below; roughly 2.7% of the tested compounds scored in any of these assays.

SMILES	ASAP1 GAP inh	PAFAH2 inh	pPAFAH FP inh	PAFAH1B2 FP inh	ARFGAP1 inh	PAFAH1B3 inh
Nc1nc(-c2cccc(F)c2)cs1	-11	1	-2	45*	9	7
O=C(OCc1c(Cl)cccc1Cl)c1cccnc1	2	7	33*	1	-15	2
Cc1cc(C(=O)N2CCC2(C)C(=O)NS(=O)(=O)c2ccccc2Cl)nn1C (stereo not given)	-14	.	.	.	-5	.
COc1cccc(Nc2nc(C(N)c3ccccc3)cs2)n1 (stereo not given)	0	.	.	.	17	.
Oc1ccc(-c2n[nH]c(=S)n2Cc2ccccc2)cc1	0	8	-3	25*	-4	5
CC(C)C[C@H]1COc2cccc(NCCO)c2S(=O)(=O)N1	-5	.	.	.	2	.
Cc1ccc(N2CCN(C(=O)C(=O)c3ccc4c(c3)OCO4)CC2)cc1	-9	.	.	.	-1	.
CCn1c(CSc2nccn2C)nc2cc(C(=O)O)ccc21	.	25	25	30*	.	15
CCN(CC(=O)NCc1ccc(Cl)cc1)C(=O)/C=C/c1ccc(C#N)cc1	0	-1	3	1	-1	2
N=C1S/C(=C\c2ccco2)C(=O)N1c1ccc2c(c1)OCO2	12	14	31*	6	1	2
COc1ccc(OC)c(/C=N/NC(=O)c2cc3c(OC)cccc3[nH]2)c1	-6	4	25*	13	17	12
O=C1CCC(NC(=O)Cc2ccccc2)C(=O)N1 (stereo not given)	-4	.	.	.	3	.
COC(=O)C1=C(C)N(C)C(=NCc2ccc(OC)cc2)NC1c1cccc(Cl)c1 (stereo not given)	0	.	.	.	4	.
COc1ccccc1C/C(N)=N/O	3	3	2	4	-6	7
NC(=O)c1ccc(NC(=O)CN2C(=O)NC3(CCCCCCC3)C2=O)cc1	-3	8	26*	3	9	12
O=C(NC1(O)C(=O)c2ccccc2C1=O)c1ccc(C(F)(F)F)cc1	21	.	0	.	6	.
COc1ccc(C(=O)c2coc(-c3ccccc3C(=O)O)c2C(=O)O)cc1	4	6	1	2	3	3
O=C(O)C1CCCN(S(=O)(=O)c2ccc(Cl)s2)C1 (stereo not given)	4	-2	4	29*	-5	6
COc1ccc(CCNc2ncnc3c2[nH]c2cc(OC)c(OC)cc23)cc1OC	14	12	28*	12	22	15
CC(Sc1ccc(S(=O)(=O)N2CCN(C)CC2)cn1)C(=O)NC1(C#N)CCCCC1 (stereo not given)	-17	6	.	31*	14	3
O=C(CCc1nnc(CCCc2ccccc2)o1)NCCc1ccco1	5	0	6	14	-4	5
Cc1ccc(SCc2ccc(C(=O)Nc3cc([N+](=O)[O-])ccc3C)cc2)cc1	7	0	7	29*	1	8
CN(NS(=O)(=O)c1ccc(F)cc1)c1ncc(C(F)(F)F)cc1Cl	-12	.	3	.	-9	.
O=C(NCCc1ccccn1)c1nc(Cn2ccc([N+](=O)[O-])n2)no1	-10	-2	0	-2	-4	4
COc1cccc(C(=O)OCC(=O)NC23CC4CC(CC(C4)C2)C3)c1	0	82*	27*	19	-2	12
SMILES	ASAP1 GAP inh	PAFAH2 inh	pPAFAH FP inh	PAFAH1B2 FP inh	ARFGAP1 inh	PAFAH1B3 inh
CC(=O)c1cc(CCC(=O)NC2CCCCCC2)oc1C	-14	3	1	2	2	-1
NC(=NCCc1ccc(Cl)cc1)NS(=O)(=O)c1ccc(F)cc1	-6	0	3	49*	8	10
CCOC(=O)c1ccc(N2CCN(c3ccccc3F)CC2)c(NC(=O)Nc2cccc(OC)c2)c1	4	-10	26*	-8	4	-22
O=C(COC(=O)CCc1c[nH]c(=O)[nH]1)Nc1ccccc1	-1	34*	2	1	4	-1
CCn1c2ccccc2c2cc(NC(=O)CSc3nnc(-c4ccc(OC)c(OC)c4)n3N)ccc21	3	1	13	-3	1	-1
CN1C(=O)/C(=C/c2ccc(C(=O)Nc3ccc(O)cc3C(=O)O)cc2)SC1=S	-18	2	30*	7	-5	15
CCOC(=O)C1=C(C(=O)OCC)C2N(Cc3ccc(C#N)cc3)c3ccccc3[C@@]23C[C@@H](C(=O)OC)N(S(=O)(=O)c2ccc(C#N)cc2)C3=N1 (stereo not given in full)	3	.	.	.	6	.
